This is an account of results in ChEMBL document CHEMBL1138008, “2-(2-[3-(pyridin-3-yloxy)phenyl]-2H-tetrazol-5-yl) pyridine: a highly potent, orally active, metabotropic glutamate subtype 5 (mGlu5) receptor antagonist” (Bioorg Med Chem Lett, 2004).

The target of series [1] is T1, Metabotropic glutamate receptor 5 (Homo sapiens, UniProt P41594). Nature of the series: Antagonistic activity against Metabotropic glutamate receptor 5 in [Ca2+] flux assay using glutamate (10 uM) as agonist. Format: functional. The method, boiled down: (§1)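 Functional mGlu5 antagonism was read as Ca²⁺ flux, with glutamate at 10 μM as agonist. Values come from n = 2–4 determinations, with SD < ±25%.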
T1 sequence (P41594 whole entry): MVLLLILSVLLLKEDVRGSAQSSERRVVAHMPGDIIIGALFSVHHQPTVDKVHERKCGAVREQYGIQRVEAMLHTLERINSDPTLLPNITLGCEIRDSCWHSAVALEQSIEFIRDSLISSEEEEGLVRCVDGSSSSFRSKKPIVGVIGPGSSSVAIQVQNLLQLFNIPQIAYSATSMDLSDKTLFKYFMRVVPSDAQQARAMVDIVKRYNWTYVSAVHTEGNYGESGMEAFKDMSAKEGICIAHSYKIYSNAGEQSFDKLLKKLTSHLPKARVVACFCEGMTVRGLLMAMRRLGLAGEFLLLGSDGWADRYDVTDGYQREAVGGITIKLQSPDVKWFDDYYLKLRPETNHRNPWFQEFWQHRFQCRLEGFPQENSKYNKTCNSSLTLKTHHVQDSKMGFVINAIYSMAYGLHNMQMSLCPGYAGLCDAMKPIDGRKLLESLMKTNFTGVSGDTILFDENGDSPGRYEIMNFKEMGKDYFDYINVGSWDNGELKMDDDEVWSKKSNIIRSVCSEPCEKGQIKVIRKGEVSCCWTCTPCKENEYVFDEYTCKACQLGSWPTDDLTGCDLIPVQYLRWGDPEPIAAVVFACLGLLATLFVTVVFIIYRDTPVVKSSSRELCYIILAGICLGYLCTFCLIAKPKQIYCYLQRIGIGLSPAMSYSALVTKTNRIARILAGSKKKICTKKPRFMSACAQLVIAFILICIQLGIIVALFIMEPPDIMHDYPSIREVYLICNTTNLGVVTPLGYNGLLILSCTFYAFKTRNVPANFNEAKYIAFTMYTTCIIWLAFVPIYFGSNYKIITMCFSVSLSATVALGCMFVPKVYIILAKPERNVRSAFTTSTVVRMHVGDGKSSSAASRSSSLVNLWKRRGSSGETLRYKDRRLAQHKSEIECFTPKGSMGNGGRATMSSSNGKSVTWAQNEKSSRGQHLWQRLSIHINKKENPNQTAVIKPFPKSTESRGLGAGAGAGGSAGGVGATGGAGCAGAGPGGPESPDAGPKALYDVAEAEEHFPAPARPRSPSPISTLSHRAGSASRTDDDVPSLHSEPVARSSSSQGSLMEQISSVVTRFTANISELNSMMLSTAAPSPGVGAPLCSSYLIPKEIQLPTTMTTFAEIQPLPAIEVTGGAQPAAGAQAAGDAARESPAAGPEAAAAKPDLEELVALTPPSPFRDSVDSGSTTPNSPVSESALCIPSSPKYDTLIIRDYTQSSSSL

Series [2] addresses Metabotropic glutamate receptor 5 (Rattus norvegicus) (UniProt P31424). The series can be described thus: Percent occupancy of the Metabotropic glutamate receptor 5 by the [3H]3-methoxy-5-(pyridin-2-ylethynyl)pyridine ligand 1 hr post-administration of 10 mg/kg compound ip. Format: organism-based. On the set-up: dose 10 mg/kg. The method in brief: (§2)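 Rats were dosed ip at 10 mg/kg in PEG 400/water (1:1 v/v), given as a solution or a suspension. Receptor occupancy, hippocampus drug level and plasma drug level were measured 1 h after dosing.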

The nature of series [3]: Level in rat brain after 1 hr following 10 mg/kg dose ip. It counts as ADME, organism-based. On the set-up: dose 10 mg/kg, route intraperitoneal. Conditions: read-out: Level. The method in brief: as §2
Series [4] is described as follows: Plasma level after 1 hr following 10 mg/kg dose ip. Format: ADME, organism-based. On the set-up: dose 10 mg/kg, route intraperitoneal. As to conditions: rat, read-out: Level. The method, boiled down:
as §2

Series [5] concerns the target T2, Metabotropic glutamate receptor 5 (Rattus norvegicus, UniProt P31424). Nature of the series: Binding affinity towards Metabotropic glutamate receptor was determined by displacing [3H]3-methoxy-5-(pyridin-2-ylethynyl)pyridine from rat cortical membranes. The method, boiled down:
(§3)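 Radioligand displacement of [³H]-3-methoxy-5-(pyridin-2-ylethynyl)pyridine used rat cortical membranes. Values come from n = 2–4 determinations, with SD < ±25%.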

Series [6] concerns the target T2, Metabotropic glutamate receptor 5. Nature of the series: Binding affinity towards Metabotropic glutamate receptor was determined by displacing [3H]3-methoxy-5-(pyridin-2-ylethynyl)pyridine from rat cortical membranes; NA=Not active. The method, boiled down:
as §3

Series [7] concerns the target T1, Metabotropic glutamate receptor 5. Nature of the series: Antagonistic activity against Metabotropic glutamate receptor 5 in [Ca2+] flux assay using glutamate (10 uM) as agonist; NA=Not active. Format: functional. The method, boiled down: as §1
Series [8] can be described thus: Plasma clearance after i.v. dosing at 1 mg/kg, p.o. dosing at 1 mg/kg. In solution of PEG 400/water in dog. Format: ADME, organism-based, Canis lupus familiaris. As to conditions: iv, read-out: Clp.
Series [9] is described as follows: Maximum concentration after i.v. dosing at 1 mg/kg, p.o. dosing at 1 mg/kg. In solution of PEG 400/water in dog. It counts as ADME, organism-based, Canis lupus familiaris. As to conditions: in vivo, po.
Series [10] can be described thus: Maximum concentration after i.v. dosing at 2 mg/kg, p.o. dosing at 10 mg/kg. In solution of PEG 400/water in rat. It counts as ADME, organism-based. As to conditions: in vivo, po. The method in brief:
(§4)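 Rats were dosed iv at 2 mg/kg and orally at 10 mg/kg, in solution in PEG 400/water (1:1 v/v).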

A short description of series [11]: Maximum concentration after i.v. dosing at 1 mg/kg, p.o. dosing at 1 mg/kg. In solution of PEG 400/water in monkey. Conditions: cercopithecidae, in vivo, po. Format: ADME, organism-based.
A short description of series [12]: Plasma clearance after i.v. dosing at 2 mg/kg, p.o. dosing at 10 mg/kg. In solution of PEG 400/water in rat. Format: ADME, organism-based. Conditions: iv, read-out: Clp. The method, boiled down: as §4
Series [13] can be described thus: Plasma clearance after i.v. dosing at 1 mg/kg, p.o. dosing at 1 mg/kg. In solution of PEG 400/water in monkey. Format: ADME, organism-based. As to conditions: cercopithecidae, iv, read-out: Clp.
A short description of series [14]: Volume of distribution after i.v. dosing at 1 mg/kg, p.o. dosing at 1 mg/kg. In solution of PEG 400/water in dog. It counts as ADME, organism-based, Canis lupus familiaris. Conditions: in vivo, iv.
The nature of series [15]: Volume of distribution after i.v. dosing at 2 mg/kg, p.o. dosing at 10 mg/kg. In solution of PEG 400/water in rat. Conditions: in vivo, iv. It counts as ADME, organism-based. The method in brief:
as §4

Series [16] in a line: Volume of distribution after i.v. dosing at 1 mg/kg, p.o. dosing at 1 mg/kg. In solution of PEG 400/water in monkey. It counts as ADME, organism-based. Conditions: cercopithecidae, in vivo, iv.
A short description of series [17]: Oral bioavailability after i.v. dosing at 1 mg/kg, p.o. dosing at 1 mg/kg. In solution of PEG 400/water in dog. Format: ADME, organism-based, Canis lupus familiaris. Conditions: in vivo.
Series [18] in a line: Oral bioavailability after i.v. dosing at 2 mg/kg, p.o. dosing at 10 mg/kg. In solution of PEG 400/water in rat. As to conditions: in vivo. It counts as ADME, organism-based. The method in brief: as §4
Series [19] in a line: Oral bioavailability after i.v. dosing at 1 mg/kg, p.o. dosing at 1 mg/kg. In solution of PEG 400/water in monkey. As to conditions: cercopithecidae, in vivo. It counts as ADME, organism-based.
A short description of series [20]: Half life after i.v. dosing at 1 mg/kg, p.o. dosing at 1 mg/kg. In solution of PEG 400/water in dog. It counts as ADME, organism-based, Canis lupus familiaris. As to conditions: in vivo.
Series [21] can be described thus: Half life after i.v. dosing at 2 mg/kg, p.o. dosing at 10 mg/kg. In solution of PEG 400/water in rat. It counts as ADME, organism-based. Conditions: in vivo. The method, boiled down: as §4
Series [22] in a line: Half life after i.v. dosing at 1 mg/kg, p.o. dosing at 1 mg/kg. In solution of PEG 400/water in monkey. As to conditions: cercopithecidae, in vivo. It counts as ADME, organism-based.

T2 sequence (P31424 whole entry): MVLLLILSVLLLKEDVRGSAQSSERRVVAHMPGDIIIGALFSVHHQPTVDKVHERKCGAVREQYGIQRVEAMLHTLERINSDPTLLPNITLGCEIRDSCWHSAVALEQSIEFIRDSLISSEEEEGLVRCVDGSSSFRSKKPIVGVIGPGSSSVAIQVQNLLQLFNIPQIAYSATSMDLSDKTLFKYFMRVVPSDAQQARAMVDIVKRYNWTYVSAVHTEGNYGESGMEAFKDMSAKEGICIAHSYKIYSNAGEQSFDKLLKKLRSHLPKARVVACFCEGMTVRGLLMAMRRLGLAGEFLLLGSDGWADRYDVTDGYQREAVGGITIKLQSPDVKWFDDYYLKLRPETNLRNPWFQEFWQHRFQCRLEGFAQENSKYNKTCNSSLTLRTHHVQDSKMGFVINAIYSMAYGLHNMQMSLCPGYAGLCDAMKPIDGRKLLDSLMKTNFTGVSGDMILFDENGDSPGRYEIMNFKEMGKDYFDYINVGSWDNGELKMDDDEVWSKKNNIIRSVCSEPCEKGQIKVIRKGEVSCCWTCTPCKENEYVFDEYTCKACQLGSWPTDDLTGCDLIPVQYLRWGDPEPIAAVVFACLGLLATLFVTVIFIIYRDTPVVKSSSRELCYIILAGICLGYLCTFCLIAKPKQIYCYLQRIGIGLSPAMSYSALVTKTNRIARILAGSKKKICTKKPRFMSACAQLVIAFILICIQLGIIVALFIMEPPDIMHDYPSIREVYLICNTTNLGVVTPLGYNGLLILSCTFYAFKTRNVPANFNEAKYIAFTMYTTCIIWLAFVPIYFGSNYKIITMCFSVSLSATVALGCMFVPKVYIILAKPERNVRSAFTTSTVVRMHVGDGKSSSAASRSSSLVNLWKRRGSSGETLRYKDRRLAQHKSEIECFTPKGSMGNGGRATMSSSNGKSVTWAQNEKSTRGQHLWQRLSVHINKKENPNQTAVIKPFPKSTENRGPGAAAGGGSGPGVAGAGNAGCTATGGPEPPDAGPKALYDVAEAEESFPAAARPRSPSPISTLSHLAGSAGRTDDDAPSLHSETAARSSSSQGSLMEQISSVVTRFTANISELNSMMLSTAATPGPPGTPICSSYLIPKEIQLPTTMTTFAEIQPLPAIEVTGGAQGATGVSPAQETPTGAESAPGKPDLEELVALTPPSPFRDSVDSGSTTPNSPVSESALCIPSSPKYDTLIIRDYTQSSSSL
Metabotropic glutamate receptor 5 (Rattus norvegicus), sequence (P31424 21-1203 limits assumed): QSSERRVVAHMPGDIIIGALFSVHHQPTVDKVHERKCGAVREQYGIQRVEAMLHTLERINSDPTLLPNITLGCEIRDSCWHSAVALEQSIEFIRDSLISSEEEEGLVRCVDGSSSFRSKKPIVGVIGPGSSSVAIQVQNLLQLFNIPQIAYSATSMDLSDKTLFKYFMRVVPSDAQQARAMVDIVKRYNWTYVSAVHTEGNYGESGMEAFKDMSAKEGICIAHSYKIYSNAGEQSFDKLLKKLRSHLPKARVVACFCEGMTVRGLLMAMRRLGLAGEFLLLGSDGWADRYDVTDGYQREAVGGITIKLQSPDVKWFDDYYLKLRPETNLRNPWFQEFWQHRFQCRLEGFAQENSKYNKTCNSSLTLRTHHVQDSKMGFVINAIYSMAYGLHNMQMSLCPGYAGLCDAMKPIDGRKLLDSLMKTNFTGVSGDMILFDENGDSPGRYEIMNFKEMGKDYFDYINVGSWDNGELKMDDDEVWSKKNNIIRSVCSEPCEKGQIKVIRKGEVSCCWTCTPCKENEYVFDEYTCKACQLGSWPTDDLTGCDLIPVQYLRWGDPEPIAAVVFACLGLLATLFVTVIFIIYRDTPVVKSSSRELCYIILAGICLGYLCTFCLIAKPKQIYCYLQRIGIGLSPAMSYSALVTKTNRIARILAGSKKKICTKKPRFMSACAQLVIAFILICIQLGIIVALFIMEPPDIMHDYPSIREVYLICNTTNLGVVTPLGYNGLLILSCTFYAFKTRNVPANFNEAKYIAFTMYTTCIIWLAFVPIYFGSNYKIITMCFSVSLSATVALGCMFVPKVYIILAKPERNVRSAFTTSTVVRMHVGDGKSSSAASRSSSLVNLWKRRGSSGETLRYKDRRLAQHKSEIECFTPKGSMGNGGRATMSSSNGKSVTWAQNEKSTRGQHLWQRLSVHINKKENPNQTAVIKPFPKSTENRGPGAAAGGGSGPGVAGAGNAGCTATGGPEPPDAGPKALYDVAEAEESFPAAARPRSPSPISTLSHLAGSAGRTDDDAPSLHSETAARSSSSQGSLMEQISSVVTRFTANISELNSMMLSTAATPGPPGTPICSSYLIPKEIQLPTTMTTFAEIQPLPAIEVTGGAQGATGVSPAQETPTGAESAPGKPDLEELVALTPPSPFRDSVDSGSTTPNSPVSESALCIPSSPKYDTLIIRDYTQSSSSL

As to `N#Cc1cc(F)cc(-n2nnc(-c3ccccn3)n2)c1`, the IC50 – broadly, the concentration that gives 50% inhibition – in [1] came to 0.0039 µM. For the same compound, the Occupancy in series [2] turned out to be 97%. Further, the concentration at 1 h in series [3] amounted to 9.7 µM; in series [4], 8.7 µM.
On to `c1ccc(Oc2cccc(-n3nnc(-c4ccccn4)n3)c2)nc1`, for which, in [1], the IC50 amounted to 2.86 µM. In series [5], the affinity corresponds to a Ki of 0.633 µM.
Consider `c1ccc(-c2nnn(-c3cccc(Oc4ccncc4)c3)n2)nc1`, for which, in series [6], the Ki – broadly, a dissociation constant, usually derived from enzyme kinetics or from competition with a known ligand – was “Not Active”. In addition, the half-maximal inhibitory concentration (IC50) result in series [7] is “Not Active”.
In [1], `N#Cc1cccc(-n2nnc(-c3ccccn3)n2)c1` showed an IC50 of 0.073 µM. Also, the Ki in [5] was 0.186 µM. Also, the Occupancy in series [2] is 96%. The concentration at 1 h in [3] was 12 µM; in [4], 13 µM.
For `Fc1cc(Cc2cccnc2)cc(-n2nnc(-c3ccccn3)n2)c1` the same measures were 0.017 µM, 0.038 µM, 43%, 2.7 µM and 0.9 µM.
On to `c1ccc(Oc2cccc(-n3nnc(-c4ccccn4)n3)c2)cc1`, for which the IC50 in series [1] is 1.46 µM. In addition, the inhibitory constant (Ki) in series [5] turned out to be 0.617 µM.
For the compound `c1ccc(-c2nnn(-c3ccccc3Oc3cccnc3)n2)nc1`, in series [1], the IC50 was found to be 1.58 µM.
In [1], `Fc1cc(Sc2cccnc2)cc(-n2nnc(-c3ccccn3)n2)c1` registered an IC50 of 0.013 µM. Moreover, in series [5], the Ki was 0.016 µM. In addition, the Occupancy in series [2] is 83%. For the same compound, the concentration at 1 h in [3] was determined as 1.5 µM; in series [4] it was 3.4 µM.
Turning to `Fc1cc(-n2nnc(-c3ccccn3)n2)cc(-n2ccc3cccnc32)c1`, in [1], the IC50 was 0.016 µM. The compound also returned a Ki in series [5] of 0.025 µM.
For `CN(c1cccnc1)c1cc(F)cc(-n2nnc(-c3ccccn3)n2)c1`, the IC50 in [1] was found to be 0.022 µM. This compound also yielded a Ki in series [5] of 0.03 µM. This compound also returned an Occupancy in series [2] of 58%. In addition, the concentration at 1 h in series [3] stood at 4.9 µM; in series [4], 3.5 µM.
Regarding `Fc1cc(Oc2cccnc2)cc(-n2nnc(-c3ccccn3)n2)c1`, the clearance came to 14 mL/min/kg in [8], 21 mL/min/kg in [12] and 7.7 mL/min/kg in series [13]. Also, the IC50 in series [1] amounted to 0.0067 µM. In addition, the Ki in series [5] was 0.012 µM. The figures for the Cmax in series [9], in series [10] and in series [11] were 1.4 µM, 11 µM and 0.3 µM, respectively. The Vd in [14] turned out to be 1.5 L/kg; in series [15], 22 L/kg; in series [16], 0.7 L/kg. For the same compound, the bioavailability – broadly, dose-corrected exposure relative to a reference, in per cent – in series [17] was determined as 54%; in [18] it was 100%; in series [19] it was 27%. The results for the concentration at 1 h in [3] and in series [4] were 6.7 µM and 7.4 µM, respectively. The half-life (as a rule, the time needed for the level to fall by half in the phase considered) was 2.3 h in [20], 2.7 h in series [21] and 2.5 h in [22].
In turn, `c1ccc(-c2nnn(-c3cccc(Oc4cccnc4)c3)n2)nc1` had an IC50 in series [1] of 0.03 µM. Besides, the Ki in [5] amounted to 0.059 µM. In [2], this compound came in with an Occupancy of 60%.
For `c1ccc(-c2nnn(-c3ccc(Oc4cccnc4)cc3)n2)nc1`, the IC50 in series [1] was determined as 0.737 µM. The same compound showed an inhibition constant Ki in series [5] of 0.633 µM.
For `Fc1cc(Nc2cccnc2)cc(-n2nnc(-c3ccccn3)n2)c1` the same measures were 0.124 µM and 0.029 µM.
